# From ChEMBL document CHEMBL4689842, “EUbOPEN Chemogenomics Library wave 1” (2021)
# Values joined by “and” are separate entries in the source; they are usually repeats but may differ in a detail not shown here. Equal entries are not always repeated.
# System: HEK-293T
# Assay: Multiplex assay against HEK293T;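 on Population Tubulin-Different-Phenotype (%): share of the cells with healthy nuclei that show this phenotype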
# Type: toxicity, cell-based
# Details: human
# How it was run: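 Values for tubulin, mitochondrial-mass and membrane-permeability phenotypes are per cents of cells with healthy nuclei. These cells were identified by CellPathfinder machine-learning gating of live cells that had been stained at seeding with Hoechst33342, BioTracker Green Microtubule Cytoskeleton Dye, MitoTracker Red and Annexin V Alexa Fluor 680 and imaged on a CQ1 microscope at 37°C and 5% CO2 after compound addition. The gating first set Hoechst high-intensity objects apart from normal cells, then split normal cells into healthy, pyknosed or fragmented nuclei, and pyknosed cells into mitotic or apoptotic.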
# [1] = 12 h, 1 µM, compound concentration 1 uM, replicate 1
# [2] = 12 h, 1 µM, compound concentration 1 uM, replicate 2
# [3] = 12 h, 10 µM, compound concentration 10 uM, replicate 1
# [4] = 12 h, 10 µM, compound concentration 10 uM, replicate 2
# [5] = 24 h, 1 µM, compound concentration 1 uM, replicate 1
# [6] = 24 h, 1 µM, compound concentration 1 uM, replicate 2
# [7] = 24 h, 10 µM, compound concentration 10 uM, replicate 1
# [8] = 24 h, 10 µM, compound concentration 10 uM, replicate 2
# [9] = 48 h, 1 µM, compound concentration 1 uM, replicate 1
# [10] = 48 h, 1 µM, compound concentration 1 uM, replicate 2
# [11] = 48 h, 10 µM, compound concentration 10 uM, replicate 1
# [12] = 48 h, 10 µM, compound concentration 10 uM, replicate 2
smiles,measurement,setting,value
O=C(NCCCC1CCCCC1)c1ccc(CNC(=O)c2cnn(-c3ccccc3)c2C(F)(F)F)cc1 [SR-321],Population Apoptotic (%),[1],40% and 29% and 42%
same,Population Fragmented Nuclei (%),[1],15% [middle of 4 runs]
same,Population Healthy Nuclei (%),[1],31% and 37% and 67%
same,Population Hoechst High Intensity Objects (%),[1],14% [middle of 4 runs]
same,Population Membrane Permeable-Phenotype (%),[1],2% and 0% and 3%
same,Population Mitotic Cells (%),[1],59% and 70% and 57%
same,Population Normal (%),[1],85% and 83% and 90% and 88%
same,Total Cell Count,[1],312 [middle of 4 runs]
same,Population Apoptotic (%),[2],10% [middle of 4 runs]
same,Population Fragmented Nuclei (%),[2],6% [middle of 4 runs]
same,Population Healthy Nuclei (%),[2],42% [middle of 4 runs]
same,Population Hoechst High Intensity Objects (%),[2],3% and 2% and 5%
same,Population Membrane Permeable-Phenotype (%),[2],10% and 8% and 1%
same,Population Mitochondria Different-Phenotype (%),[2],10% and 19% and 7%
same,Population Mitotic Cells (%),[2],85% and 90% and 89% and 92%
same,Population Normal (%),[2],96% and 97% and 94%
same,Population Apoptotic (%),[3],50% [middle of 4 runs]
same,Population Fragmented Nuclei (%),[3],16% [middle of 4 runs]
same,Population Hoechst High Intensity Objects (%),[3],17% [middle of 4 runs]
same,Population Membrane Permeable-Phenotype (%),[3],6% and 2% and 4%
same,Population Mitotic Cells (%),[3],60% [middle of 4 runs]
same,Population Normal (%),[3],86% and 81% and 82% and 89%
same,Total Cell Count,[3],302 [middle of 4 runs]
same,Population Healthy Nuclei (%),[4],38% [middle of 4 runs]
same,Population Hoechst High Intensity Objects (%),[4],4% and 2% and 3%
same,Population Membrane Permeable-Phenotype (%),[4],5% and 3% and 0%
same,Population Mitotic Cells (%),[4],86% [middle of 4 runs]
same,Population Normal (%),[4],95% and 97% and 96%
same,Population Tubulin-Different-Phenotype (%),[4],32% [middle of 4 runs]
same,Population Fragmented Nuclei (%),[5],13% [middle of 4 runs]
same,Population Healthy Nuclei (%),[5],42% and 36% and 81%
same,Population Hoechst High Intensity Objects (%),[5],15% [middle of 4 runs]
same,Population Membrane Permeable-Phenotype (%),[5],2% [middle of 4 runs]
same,Population Mitotic Cells (%),[5],59% and 54% and 58% and 86%
same,Population Normal (%),[5],87% and 83% and 84% and 93%
same,Total Cell Count,[5],361 [middle of 4 runs]
same,Population Healthy Nuclei (%),[6],65% [middle of 4 runs]
same,Population Hoechst High Intensity Objects (%),[6],2% and 3%
same,Population Membrane Permeable-Phenotype (%),[6],11% [middle of 4 runs]
same,Population Mitotic Cells (%),[6],82% and 89% and 94%
same,Population Normal (%),[6],97% and 96%
same,Population Tubulin-Different-Phenotype (%),[6],20% [middle of 4 runs]
same,Population Apoptotic (%),[7],57% [middle of 4 runs]
same,Population Fragmented Nuclei (%),[7],16% and 19% and 18%
same,Population Membrane Permeable-Phenotype (%),[7],0% and 4% and 6%
same,Population Mitotic Cells (%),[7],53% [middle of 4 runs]
same,Population Normal (%),[7],81% and 80% and 85% and 93%
same,Population Tubulin-Different-Phenotype (%),[7],59% and 53% and 26%
same,Population Healthy Nuclei (%),[8],55% [middle of 4 runs]
same,Population Hoechst High Intensity Objects (%),[8],3% and 4%
same,Population Mitotic Cells (%),[8],73% and 81% and 95%
same,Population Normal (%),[8],96% and 95%
same,Population Tubulin-Different-Phenotype (%),[8],44% [middle of 4 runs]
same,Population Apoptotic (%),[9],41% and 50% and 34%
same,Population Fragmented Nuclei (%),[9],14% and 21% and 17%
same,Population Healthy Nuclei (%),[9],34% and 40%
same,Population Hoechst High Intensity Objects (%),[9],14% and 20%
same,Population Membrane Permeable-Phenotype (%),[9],4% and 2%
same,Population Mitochondria Different-Phenotype (%),[9],31% and 29%
same,Population Mitotic Cells (%),[9],58% and 49% and 65%
same,Population Normal (%),[9],85% and 79%
same,Population Pyknosed Nuclei (%),[9],50% and 38% and 42%
same,Population Tubulin-Different-Phenotype (%),[9],27% and 29%
same,Total Cell Count,[9],401 and 332 and 411
same,Population Apoptotic (%),[10],9% and 8% and 13%
same,Population Fragmented Nuclei (%),[10],6% and 5%
same,Population Healthy Nuclei (%),[10],79% and 76% and 82%
same,Population Hoechst High Intensity Objects (%),[10],3% and 5%
same,Population Membrane Permeable-Phenotype (%),[10],8% and 6%
same,Population Mitochondria Different-Phenotype (%),[10],3% and 7% and 6%
same,Population Mitotic Cells (%),[10],90% and 91% and 86%
same,Population Normal (%),[10],96% and 94%
same,Population Pyknosed Nuclei (%),[10],13% and 17% and 11%
same,Population Tubulin-Different-Phenotype (%),[10],18% and 22% and 15%
same,Total Cell Count,[10],377 and 459 and 394
same,Population Apoptotic (%),[11],48% and 63% and 54%
same,Population Fragmented Nuclei (%),[11],23% and 25%
same,Population Healthy Nuclei (%),[11],28% and 27% and 18%
same,Population Hoechst High Intensity Objects (%),[11],19% and 20% and 16%
same,Population Membrane Permeable-Phenotype (%),[11],0% and 1%
same,Population Mitochondria Different-Phenotype (%),[11],73% and 83%
same,Population Mitotic Cells (%),[11],51% and 36% and 45%
same,Population Normal (%),[11],80% and 79% and 83%
same,Population Pyknosed Nuclei (%),[11],47% and 48% and 56%
same,Population Tubulin-Different-Phenotype (%),[11],32% and 59%
same,Total Cell Count,[11],274 and 281 and 324
same,Population Apoptotic (%),[12],30% and 26% and 20%
same,Population Fragmented Nuclei (%),[12],6% and 5% and 8%
same,Population Healthy Nuclei (%),[12],78% and 75% and 74%
same,Population Hoechst High Intensity Objects (%),[12],3% and 2%
same,Population Membrane Permeable-Phenotype (%),[12],5% and 2%
same,Population Mitochondria Different-Phenotype (%),[12],27% and 41% and 31%
same,Population Mitotic Cells (%),[12],69% and 73% and 79%
same,Population Normal (%),[12],96% and 97%
same,Population Pyknosed Nuclei (%),[12],15% and 19% and 17%
same,Population Tubulin-Different-Phenotype (%),[12],50% and 52% and 49%
same,Total Cell Count,[12],396 and 327 and 349
